Experimental data as given in ChEMBL document CHEMBL3870351, “Synthesis of 2-methyl-1,4-naphthoquinones with higher gamma-glutamyl carboxylase activity than MK-4 both in vitro and in vivo” (Bioorg Med Chem Lett, 2017).
Calls of active or inactive are those of the source. The rule behind the calls is not given here.

Tests used:
[1] = target: T1, Vitamin K-dependent gamma-carboxylase (Homo sapiens) (UniProt P38435); experiment: Activation of gamma-glutamyl carboxylase in human MG63 cells assessed as reduction in un-carboxylated osteocalcin level at 50 nM after 72 hrs by enzyme immuno assay; type: cell-based; settings: MG-63
T1 sequence (whole entry): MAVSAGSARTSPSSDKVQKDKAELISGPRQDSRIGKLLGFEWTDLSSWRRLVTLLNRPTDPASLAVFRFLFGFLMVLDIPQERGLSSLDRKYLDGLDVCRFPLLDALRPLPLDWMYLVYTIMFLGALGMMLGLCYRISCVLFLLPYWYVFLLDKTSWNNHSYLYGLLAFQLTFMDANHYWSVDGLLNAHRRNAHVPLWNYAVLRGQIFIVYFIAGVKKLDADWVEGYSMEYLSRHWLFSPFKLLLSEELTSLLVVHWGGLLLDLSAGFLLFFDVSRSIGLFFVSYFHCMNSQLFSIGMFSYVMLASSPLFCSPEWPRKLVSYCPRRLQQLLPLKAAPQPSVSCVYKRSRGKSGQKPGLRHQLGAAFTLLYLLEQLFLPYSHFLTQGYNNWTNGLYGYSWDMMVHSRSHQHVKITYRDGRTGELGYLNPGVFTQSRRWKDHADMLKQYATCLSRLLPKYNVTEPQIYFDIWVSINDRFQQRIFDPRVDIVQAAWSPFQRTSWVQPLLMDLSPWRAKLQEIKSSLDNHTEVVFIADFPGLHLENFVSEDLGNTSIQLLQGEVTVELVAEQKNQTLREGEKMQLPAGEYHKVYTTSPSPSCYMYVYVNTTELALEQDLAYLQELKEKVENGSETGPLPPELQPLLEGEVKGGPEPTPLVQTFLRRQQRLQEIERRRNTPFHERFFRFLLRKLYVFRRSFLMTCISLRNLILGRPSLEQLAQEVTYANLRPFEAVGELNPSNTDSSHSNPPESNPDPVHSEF
In short: (§1)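 Human osteosarcoma MG63 cells; uncarboxylated (ucOC) and carboxylated (cOC) osteocalcin measured in culture media/supernatants; untreated controls received no vitamin K or analogue; run in triplicate.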

[2] = target: T1, Vitamin K-dependent gamma-carboxylase (Homo sapiens); experiment: Activation of gamma-glutamyl carboxylase in human MG63 cells assessed as increase in carboxylated osteocalcin level at 50 nM after 72 hrs by enzyme immuno assay; type: cell-based; settings: MG-63; in short: as §1
[3] = Cytotoxicity against human MG63 cells assessed as decrease in cell viability up to 500 nM by MTT assay; type: toxicity, cell-based; settings: mg-63
In short: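 MG63 cells; cell viability measured with compounds at concentrations up to 500 nM.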

[4] = species on record: Rattus norvegicus; experiment: Restoration of prothrombin activity in vitamin-K deficient diet fed Wistar-Kyoto rat assessed as plasma prothrombin level at 5 ug/g of food for 5 days by one-stage PT-based clotting assay (reference value: 60%); type: functional
[5] = species on record: Rattus norvegicus; experiment: Toxicity in vitamin-K deficient diet fed Wistar-Kyoto rat assessed as change in body weight at 5 ug/g of food for 2 to 5 days; type: organism-based; settings: in vivo, po
[6] = species on record: Rattus norvegicus; experiment: Restoration of prothrombin activity in vitamin-K deficient diet fed Wistar-Kyoto rat assessed as plasma prothrombin level at 5 ug/g of food for 2 days by one-stage PT-based clotting assay (reference value: 60%); type: functional
[7] = species on record: Rattus norvegicus; experiment: Toxicity in vitamin-K deficient diet fed Wistar-Kyoto rat assessed as change in body weight at 0.5 ug/g of food for 5 days; type: organism-based; settings: in vivo, po, 120 h

Compound | Activity [1] | Activity [2] | Activity [3] | further results
CC1=C(CC(=O)O)C(=O)c2ccccc2C1=O | Active | Active | Non-Toxic | –
CCCCCCCCCCCCCCCCNC(=O)CC1=C(C)C(=O)c2ccccc2C1=O | Active | Active | Non-Toxic | –
CC1=CC(=O)c2ccccc2C1=O [MENADIONE] | – | – | Non-Toxic | –
CCOC(=O)CC1=C(C)C(=O)c2ccccc2C1=O | Active | Active | Non-Toxic | –
COc1c(C)c(Br)c(OC)c2ccccc12 | – | – | Non-Toxic | –
CCCCCCCCCCCCCCCCCCNC(=O)CC1=C(C)C(=O)c2ccccc2C1=O | Active | – | Non-Toxic | –
CCOC(=O)Cc1c(C)c(OC)c2ccccc2c1OC | – | – | Non-Toxic | –
CC(C)=CCC/C(C)=C/CC/C(C)=C/CC/C(C)=C/CC1=C(C)C(=O)c2ccccc2C1=O | Active | Active | – | –
CC1=C(Br)C(=O)c2ccccc2C1=O | – | – | Non-Toxic | –
CCCCCCCCCCCCCCCCCNC(=O)CC1=C(C)C(=O)c2ccccc2C1=O | Active | – | Non-Toxic | –
CCCCCCCCCCCCCCNC(=O)CC1=C(C)C(=O)c2ccccc2C1=O | Active | Active | Non-Toxic | Activity [4]: 106%; Activity [5]: Non-Toxic; Activity [6]: 107%; Activity [7]: Non-Toxic
COc1c(C)c(CC(=O)O)c(OC)c2ccccc12 | Active | Active | Non-Toxic | –
